Reference: ChEMBL document CHEMBL1122927, “Metabolism of the nigrostriatal toxin 1-methyl-4-phenyl-1,2,3,6-tetrahydropyridine by liver homogenate fractions” (J Med Chem, 1985)

What was measured:
Format in all cases: ADME
Conditions in all cases: microsomes
Oryctolagus cuniculus [1] = species: Oryctolagus cuniculus; assay: Formation of metabolite by rabbit liver microsomal preparation in presence of NADPH, at 2 hours
Outline: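 Male New Zealand white rabbit liver microsomes (100000g pellet, 2–3 mg protein/mL) in 100 mM Hepes pH 7.6 with an NADPH-generating system and 0.5–1.0 mM MPTP, in air, 37 °C, 2 h. Stopped with 2 volumes ice-cold acetonitrile, then centrifuged. Reverse-phase HPLC (acetonitrile/100 mM acetic acid 65:35, pH 5.6, 254 nm) quantified nor and N-oxide peaks as nmol/mL per 2 h.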

Oryctolagus cuniculus [2] = species: Oryctolagus cuniculus; assay: Formation of metabolite by rabbit liver microsomal preparation in absence of NADPH, at 2 hours
Outline: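 Rabbit liver microsomes (2–3 mg protein/mL), 100 mM Hepes pH 7.6, 0.5–1.0 mM MPTP, with the NADPH-generating system omitted; 37 °C for 2 h. Stopped with cold acetonitrile and centrifuged. Nor and N-oxide products measured by reverse-phase HPLC at 254 nm as nmol/mL per 2 h.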

Oryctolagus cuniculus [3] = species: Oryctolagus cuniculus; assay: Formation of metabolite by rabbit liver microsomal preparation in presence of N2,at 2 hour
Outline: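 Incubation under 100% N2, with N2-saturated buffer in sealed vials. Rabbit liver microsomes (2–3 mg protein/mL), 100 mM Hepes pH 7.6, NADPH-generating system, 0.5–1.0 mM MPTP, 37 °C, 2 h. Stopped with ice-cold acetonitrile. Nor and N-oxide products read by reverse-phase HPLC at 254 nm, expressed as nmol/mL per 2 h.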

Oryctolagus cuniculus [4] = species: Oryctolagus cuniculus; assay: Formation of metabolite by rabbit liver microsomal preparation in presence of Co-O2 (90:10),at 2 hour
Outline: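 Buffer was saturated with CO-O2 (90:10), and incubation ran in sealed vials under that gas. Rabbit liver microsomes (2–3 mg protein/mL), 100 mM Hepes pH 7.6, NADPH-generating system, 0.5–1.0 mM MPTP, 37 °C, 2 h. Stopped with cold acetonitrile. Nor and N-oxide products quantified by reverse-phase HPLC (254 nm) as nmol/mL per 2 h.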

Oryctolagus cuniculus [5] = species: Oryctolagus cuniculus; assay: Formation of metabolite by rabbit liver microsomal preparation in presence of SKF525A,at 2 hour
Outline: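 Rabbit liver microsomes were preincubated 5 min with SKF 525A (5 × 10⁻⁴ M) before MPTP (0.5–1.0 mM) was added. Run in 100 mM Hepes pH 7.6 with an NADPH-generating system, 2–3 mg protein/mL, 37 °C, 2 h. Stopped with cold acetonitrile. Nor and N-oxide products quantified by reverse-phase HPLC (254 nm) as nmol/mL per 2 h.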

Row | SMILES | Amount of metabolite (Oryctolagus cuniculus [1]) [nM ml-1] | Amount of metabolite (Oryctolagus cuniculus [2]) [nM ml-1] | Amount of metabolite (Oryctolagus cuniculus [3]) [nM ml-1] | Amount of metabolite (Oryctolagus cuniculus [4]) [nM ml-1] | Amount of metabolite (Oryctolagus cuniculus [5]) [nM ml-1]
1 | C1=C(c2ccccc2)CCNC1 | 130 | 0 | 16 | 53 | 70
2 | C[N+]1([O-])CC=C(c2ccccc2)CC1 (stereo not given) | 190 | 0 | 0 | 160 | 170
